# Source: ChEMBL document CHEMBL5058577, “EUbOPEN Chemogenomics Library 2 (Multiplex)” (2022)
# Test system: U2OS
# Test: Multiplex assay against U2OS
# Format: toxicity, cell-based
# Conditions: human
# In short: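 Four dyes were applied at seeding to live cells: Hoechst33342, BioTracker Green Microtubule Cytoskeleton Dye, MitoTracker Red and Annexin V Alexa Fluor 680. Imaging after compound addition used a CQ1 microscope at 37°C and 5% CO2. CellPathfinder machine-learning gating then sorted cells into Hoechst high-intensity objects or normal cells, normal cells into healthy, pyknosed or fragmented nuclei, and pyknosed cells into mitotic or apoptotic, with tubulin, mitochondrial-mass and membrane-permeability phenotypes given as per cents of healthy-nucleus cells.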
# [1] = 12 h, 1 µM, compound concentration 1 uM, replicate 1
# [2] = 12 h, 1 µM, compound concentration 1 uM, replicate 2
# [3] = 12 h, 10 µM, compound concentration 10 uM, replicate 1
# [4] = 12 h, 10 µM, compound concentration 10 uM, replicate 2
# [5] = 24 h, 1 µM, compound concentration 1 uM, replicate 1
# [6] = 24 h, 1 µM, compound concentration 1 uM, replicate 2
# [7] = 24 h, 10 µM, compound concentration 10 uM, replicate 1
# [8] = 24 h, 10 µM, compound concentration 10 uM, replicate 2
# [9] = 48 h, 1 µM, compound concentration 1 uM, replicate 1
# [10] = 48 h, 1 µM, compound concentration 1 uM, replicate 2
# [11] = 48 h, 10 µM, compound concentration 10 uM, replicate 1
# [12] = 48 h, 10 µM, compound concentration 10 uM, replicate 2
smiles,measurement,setting,value
Br.CS(=O)(=O)Nc1c(O)ccc2c1CCCC2C1=NCCN1 (centres undefined),Population Apoptotic (%),[1],63%
same,Population Fragmented Nuclei (%),[1],20%
same,Population Healthy Nuclei (%),[1],75%
same,Population Hoechst High Intensity Objects (%),[1],2%
same,Population Membrane Permeable-Phenotype (%),[1],3%
same,Population Mitochondria Different-Phenotype (%),[1],2%
same,Population Mitotic Cells (%),[1],36%
same,Population Normal (%),[1],97%
same,Population Pyknosed Nuclei (%),[1],3%
same,Population Tubulin-Different-Phenotype (%),[1],2%
same,Total Cell Count,[1],288
same,Population Apoptotic (%),[2],80%
same,Population Fragmented Nuclei (%),[2],13%
same,Population Healthy Nuclei (%),[2],82%
same,Population Hoechst High Intensity Objects (%),[2],0%
same,Population Membrane Permeable-Phenotype (%),[2],5%
same,Population Mitochondria Different-Phenotype (%),[2],1%
same,Population Mitotic Cells (%),[2],20%
same,Population Normal (%),[2],100%
same,Population Tubulin-Different-Phenotype (%),[2],1%
same,Total Cell Count,[2],151
same,Population Apoptotic (%),[3],69%
same,Population Fragmented Nuclei (%),[3],36%
same,Population Healthy Nuclei (%),[3],57%
same,Population Hoechst High Intensity Objects (%),[3],1%
same,Population Membrane Permeable-Phenotype (%),[3],8%
same,Population Mitochondria Different-Phenotype (%),[3],0%
same,Population Mitotic Cells (%),[3],30%
same,Population Normal (%),[3],98%
same,Population Pyknosed Nuclei (%),[3],6%
same,Population Tubulin-Different-Phenotype (%),[3],1%
same,Total Cell Count,[3],215
same,Population Apoptotic (%),[4],100%
same,Population Fragmented Nuclei (%),[4],22%
same,Population Healthy Nuclei (%),[4],75%
same,Population Hoechst High Intensity Objects (%),[4],0%
same,Population Membrane Permeable-Phenotype (%),[4],6%
same,Population Mitochondria Different-Phenotype (%),[4],6%
same,Population Mitotic Cells (%),[4],0%
same,Population Normal (%),[4],100%
same,Population Pyknosed Nuclei (%),[4],2%
same,Total Cell Count,[4],84
same,Population Apoptotic (%),[5],76%
same,Population Fragmented Nuclei (%),[5],18%
same,Population Healthy Nuclei (%),[5],73%
same,Population Hoechst High Intensity Objects (%),[5],2%
same,Population Membrane Permeable-Phenotype (%),[5],3%
same,Population Mitochondria Different-Phenotype (%),[5],2%
same,Population Mitotic Cells (%),[5],23%
same,Population Normal (%),[5],97%
same,Population Pyknosed Nuclei (%),[5],7%
same,Population Tubulin-Different-Phenotype (%),[5],2%
same,Total Cell Count,[5],341
same,Population Apoptotic (%),[6],92%
same,Population Fragmented Nuclei (%),[6],14%
same,Population Healthy Nuclei (%),[6],78%
same,Population Hoechst High Intensity Objects (%),[6],1%
same,Population Membrane Permeable-Phenotype (%),[6],7%
same,Population Mitotic Cells (%),[6],7%
same,Population Normal (%),[6],98%
same,Population Tubulin-Different-Phenotype (%),[6],4%
same,Total Cell Count,[6],185
same,Population Apoptotic (%),[7],86%
same,Population Fragmented Nuclei (%),[7],31%
same,Population Healthy Nuclei (%),[7],62%
same,Population Hoechst High Intensity Objects (%),[7],2%
same,Population Membrane Permeable-Phenotype (%),[7],5%
same,Population Mitochondria Different-Phenotype (%),[7],1%
same,Population Mitotic Cells (%),[7],13%
same,Population Normal (%),[7],97%
same,Population Pyknosed Nuclei (%),[7],6%
same,Population Tubulin-Different-Phenotype (%),[7],2%
same,Total Cell Count,[7],240
same,Population Apoptotic (%),[8],100%
same,Population Fragmented Nuclei (%),[8],16%
same,Population Healthy Nuclei (%),[8],80%
same,Population Hoechst High Intensity Objects (%),[8],0%
same,Population Membrane Permeable-Phenotype (%),[8],3%
same,Population Mitochondria Different-Phenotype (%),[8],4%
same,Population Mitotic Cells (%),[8],0%
same,Population Normal (%),[8],100%
same,Population Pyknosed Nuclei (%),[8],2%
same,Population Tubulin-Different-Phenotype (%),[8],3%
same,Total Cell Count,[8],103
same,Population Apoptotic (%),[9],74%
same,Population Fragmented Nuclei (%),[9],14%
same,Population Healthy Nuclei (%),[9],78%
same,Population Hoechst High Intensity Objects (%),[9],1%
same,Population Membrane Permeable-Phenotype (%),[9],2%
same,Population Mitochondria Different-Phenotype (%),[9],2%
same,Population Mitotic Cells (%),[9],25%
same,Population Normal (%),[9],98%
same,Population Pyknosed Nuclei (%),[9],6%
same,Population Tubulin-Different-Phenotype (%),[9],2%
same,Total Cell Count,[9],484
same,Population Apoptotic (%),[10],81%
same,Population Fragmented Nuclei (%),[10],13%
same,Population Healthy Nuclei (%),[10],76%
same,Population Membrane Permeable-Phenotype (%),[10],5%
same,Population Mitotic Cells (%),[10],18%
same,Population Pyknosed Nuclei (%),[10],10%
same,Population Tubulin-Different-Phenotype (%),[10],1%
same,Total Cell Count,[10],253
same,Population Apoptotic (%),[11],90%
same,Population Fragmented Nuclei (%),[11],23%
same,Population Healthy Nuclei (%),[11],70%
same,Population Hoechst High Intensity Objects (%),[11],1%
same,Population Membrane Permeable-Phenotype (%),[11],5%
same,Population Mitochondria Different-Phenotype (%),[11],1%
same,Population Mitotic Cells (%),[11],10%
same,Population Normal (%),[11],98%
same,Population Pyknosed Nuclei (%),[11],6%
same,Population Tubulin-Different-Phenotype (%),[11],2%
same,Total Cell Count,[11],333
same,Population Apoptotic (%),[12],100%
same,Population Fragmented Nuclei (%),[12],17%
same,Population Healthy Nuclei (%),[12],74%
same,Population Hoechst High Intensity Objects (%),[12],0%
same,Population Membrane Permeable-Phenotype (%),[12],3%
same,Population Mitochondria Different-Phenotype (%),[12],6%
same,Population Mitotic Cells (%),[12],0%
same,Population Normal (%),[12],100%
same,Population Pyknosed Nuclei (%),[12],7%
same,Total Cell Count,[12],152
